Source: ChEMBL document CHEMBL1157211, “Carbamoyl tetrazoles as inhibitors of endocannabinoid inactivation: a critical revisitation” (Eur J Med Chem, 2008)
pIC50: −log10 of the molar value.

Experiments:
[1] = Inhibition of MAGL mediated [14C]2-arachidonoyl glycerol hydrolysis in african green monkey COS cells; type: cell-based; details: Chlorocebus aethiops
Outline: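 The 10,000 g cytosolic fraction of COS cells overexpressing DAGLα was used as the MAGL source. It was incubated with radiolabelled synthetic 2-arachidonoylglycerol (1.0 mCi/mmol) in 50 mM Tris-HCl, pH 7.0, at 37 °C for 20 min. Lipids were then extracted with 2 volumes of chloroform/methanol 2:1 and lyophilized.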

[2] = system: RBL-2H3; test: Inhibition of [14C]anandamide uptake in rat RBL-2H3 cells preincubated 10 mins before addition of [14C]anandamide; type: functional, cell-based; parameters: inhibition (INH): concentration or dose not given beside the values; details: for pIC50: Rattus norvegicus, RBL-2H3
Outline: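 Intact RBL-2H3 cells were pre-exposed to inhibitor at varying concentrations for 10 min, then given [14C]anandamide (10,000 cpm) for 90 s at 37 °C. Uptake was taken as the residual label in the medium after CHCl3/CH3OH 2:1 extraction, read by scintillation counting of the organic phase. Non-specific binding was defined with excess unlabelled anandamide. IC50 was calculated from the inhibition data.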

[3] = biological target: T1, Diacylglycerol lipase-alpha (Homo sapiens, UniProt Q9Y4D2); test: Inhibition of human recombinant DAGLalpha mediated sn-1-[14C]oleoyl-2-arachidonoyl-glycerol hydrolysis to 2-AG overexpressed in COS cells after 20 mins; type: cell-based
T1 sequence (Q9Y4D2 whole entry): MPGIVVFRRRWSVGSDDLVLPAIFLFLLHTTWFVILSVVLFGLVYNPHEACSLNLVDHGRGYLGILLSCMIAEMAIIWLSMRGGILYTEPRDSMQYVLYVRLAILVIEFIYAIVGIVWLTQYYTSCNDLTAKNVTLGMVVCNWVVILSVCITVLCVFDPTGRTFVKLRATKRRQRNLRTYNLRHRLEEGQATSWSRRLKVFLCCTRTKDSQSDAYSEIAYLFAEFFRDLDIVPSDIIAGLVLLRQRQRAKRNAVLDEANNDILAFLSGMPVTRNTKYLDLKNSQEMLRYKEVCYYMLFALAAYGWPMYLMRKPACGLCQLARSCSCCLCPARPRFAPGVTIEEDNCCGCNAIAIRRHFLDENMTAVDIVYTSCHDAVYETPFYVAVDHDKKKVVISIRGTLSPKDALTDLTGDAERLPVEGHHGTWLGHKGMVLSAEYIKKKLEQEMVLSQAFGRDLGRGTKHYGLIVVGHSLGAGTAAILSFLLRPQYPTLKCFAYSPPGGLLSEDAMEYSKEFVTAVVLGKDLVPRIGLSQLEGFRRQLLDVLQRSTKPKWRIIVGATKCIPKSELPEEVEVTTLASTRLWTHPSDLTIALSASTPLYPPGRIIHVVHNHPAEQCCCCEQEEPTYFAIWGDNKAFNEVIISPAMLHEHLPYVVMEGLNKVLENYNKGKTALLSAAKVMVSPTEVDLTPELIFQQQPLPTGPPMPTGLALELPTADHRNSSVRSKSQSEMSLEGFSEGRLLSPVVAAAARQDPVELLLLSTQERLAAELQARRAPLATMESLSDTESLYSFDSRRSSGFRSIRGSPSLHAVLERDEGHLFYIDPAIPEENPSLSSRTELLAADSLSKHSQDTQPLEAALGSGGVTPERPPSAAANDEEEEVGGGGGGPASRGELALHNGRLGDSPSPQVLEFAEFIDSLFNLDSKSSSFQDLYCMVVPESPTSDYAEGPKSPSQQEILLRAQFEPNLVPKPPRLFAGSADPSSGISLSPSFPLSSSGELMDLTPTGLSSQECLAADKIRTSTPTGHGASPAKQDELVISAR
Outline: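 COS cells overexpressing DAGLα were harvested in Tris-HCl pH 7, Dounce-homogenized and spun at 800 g then 10 000 g at 4 °C. The 10 000 g membrane fraction was incubated with sn-1-[14C]oleoyl-2-arachidonoyl-glycerol in 50 mM Tris-HCl with 1 mM CaCl2, pH 7.0, for 20 min at 37 °C. Lipids were extracted with CHCl3/MeOH 2:1 and separated by silica TLC (CHCl3/MeOH/NH4OH 85/15/1). [14C]Oleic acid bands were β-counted.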

[4] = biological target: T2, Fatty-acid amide hydrolase 1 (Rattus norvegicus, UniProt P97612); test: Inhibition of FAAH mediated [14C]anandamide hydrolysis in rat brain after 30 mins; type: tissue-based
T2 sequence (P97612 whole entry): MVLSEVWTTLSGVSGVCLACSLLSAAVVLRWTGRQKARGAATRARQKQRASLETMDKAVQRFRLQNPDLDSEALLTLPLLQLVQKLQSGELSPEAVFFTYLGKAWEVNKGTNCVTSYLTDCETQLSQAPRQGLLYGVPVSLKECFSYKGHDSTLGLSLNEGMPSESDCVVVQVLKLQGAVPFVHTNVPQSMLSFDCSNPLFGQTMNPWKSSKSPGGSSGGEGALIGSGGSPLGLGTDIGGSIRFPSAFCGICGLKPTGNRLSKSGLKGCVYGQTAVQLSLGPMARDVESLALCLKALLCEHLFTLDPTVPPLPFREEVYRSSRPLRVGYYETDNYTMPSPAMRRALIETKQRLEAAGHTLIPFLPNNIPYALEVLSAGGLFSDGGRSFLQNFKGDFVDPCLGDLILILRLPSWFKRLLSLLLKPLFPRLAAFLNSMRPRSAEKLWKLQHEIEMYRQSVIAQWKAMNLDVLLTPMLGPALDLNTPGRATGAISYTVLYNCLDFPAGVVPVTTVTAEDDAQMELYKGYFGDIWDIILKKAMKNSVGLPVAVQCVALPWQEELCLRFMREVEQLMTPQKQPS
Outline: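 Rat brain membranes incubated with test compounds and [14C]anandamide in 50 mM Tris-HCl, pH 9, for 30 min at 37 °C. After extraction with 2 volumes CHCl3/MeOH 2:1, [14C]ethanolamine in the aqueous phase was scintillation-counted. IC50 was taken as the concentration giving 50% inhibition of hydrolysis.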

[5] = system: RBL-2H3; test: Inhibition of [14C]anandamide uptake in rat RBL-2H3 cells at 1 uM preincubated 10 mins before addition of [14C]anandamide; type: functional
Outline: (§1)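 RBL-2H3 cells were given inhibitor at 0.1 or 1 µM for 10 min, then [14C]anandamide (10,000 cpm) for 90 s at 37 °C. Uptake was read as residual medium label in the organic extract, and [14C]ethanolamine was counted in the aqueous phase in the same experiment. Results are % inhibition of uptake, N=4.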

[6] = biological target: T3, Fatty-acid amide hydrolase 1 (Rattus norvegicus) (UniProt P97612); test: Inhibition of FAAH mediated [14C]anandamide hydrolysis in rat RBL-2H3 cells at 1 uM after 30 mins
T3 sequence (whole entry): T2 sequence (P97612 whole entry)

[7] = biological target: T3, Fatty-acid amide hydrolase 1 (Rattus norvegicus); test: Inhibition of FAAH mediated [14C]anandamide hydrolysis in rat RBL-2H3 cells at 0.1 uM after 30 mins
[8] = system: RBL-2H3; test: Inhibition of [14C]anandamide uptake in rat RBL-2H3 cells at 0.1 uM preincubated 10 mins before addition of [14C]anandamide; type: functional; outline: as §1
[9] = system: Monocyte; test: Inhibition of anandamide uptake in human monocytes; type: functional, cell-based

Row | SMILES | pIC50 [1] | inhibition (INH) [2] | pIC50 [2] | pIC50 [3] | pIC50 [4] | inhibition at 1 µM [5] | inhibition [6] | inhibition [7] | inhibition at 0.1 µM [8] | pIC50 [9]
1 | CN(C)C(=O)n1nnnc1CNC(=O)CCCCCCCc1ccccc1 | 7.40 | 37.5% | < 5.00 | 6.24 | 8.00 | – | – | – | – | –
2 | CN(C)C(=O)n1nnnc1Cc1ccc(-c2ccccc2)cc1 | 5.09 | – | 7.82 | < 5.00 | 8.68 | 74.2% | 36.7% | 41.1% | 66.5% | –
3 | CN(C)C(=O)n1nnc(CNC(=O)c2ccc(-c3ccccc3)cc2)n1 | < 5.00 | – | 6.01 | < 5.00 | 8.22 | – | – | – | – | –
4 | CN(C)C(=O)n1nnc(CCCc2ccccc2)n1 | 6.96 | 16% | < 5.00 | 6.30 | 8.49 | – | – | – | – | –
5 | CN(C)C(=O)n1nnnc1CCCc1ccccc1 | 5.00 | 18% | < 5.00 | 5.00 | 8.57 | – | – | – | – | –
6 | CN(C)C(=O)n1nnc(CNC(=O)CCCCCCc2ccccc2)n1 | < 5.00 | 30% | < 5.00 | 5.00 | 8.68 | – | – | – | – | –
7 | CN(C)C(=O)n1nnc(CNC(=O)c2ccc(N=[N+]=[N-])c(I)c2)n1 | < 5.00 | 9% | < 6.00 | 5.36 | 7.60 | – | – | – | – | –
8 | CN(C)C(=O)n1nnc(Cc2ccc(-c3ccccc3)cc2)n1 | 7.70 | – | 6.00 | 6.29 | 7.48 | – | – | – | – | –
9 | CN(C)C(=O)n1nnnc1CNC(=O)CCCCCCc1ccccc1 | 7.70 | – | 6.07 | 6.70 | 8.43 | – | – | – | – | –
10 | CN(C)C(=O)n1nnnc1CNC(=O)c1ccc(N=[N+]=[N-])c(I)c1 | 6.46 | 32.4% | < 6.00 | 6.89 | 7.64 | – | – | – | – | –
11 | C=CCOc1ccc(CN(C/C=C/c2ccccc2)CCCC)cc1 | – | – | – | – | – | – | – | – | – | 7.05
12 | CN(C)C(=O)n1nnc(CCc2ccccc2)n1 | 6.32 | 10.9% | < 5.00 | 6.22 | 8.46 | – | – | – | – | –
13 | CN(C)C(=O)n1nnnc1CCc1ccccc1 | 5.00 | 15.8% | < 5.00 | 5.00 | 8.27 | – | – | – | – | –
14 | CN(C)C(=O)n1nnnc1CNC(=O)c1cccc(-c2ccccc2)c1 | 6.07 | – | 7.05 | 6.47 | 7.49 | – | – | – | – | –
15 | CN(C)C(=O)n1nnc(CNC(=O)c2cccc(-c3ccccc3)c2)n1 | 5.00 | 23% | < 5.00 | < 5.00 | 7.64 | – | – | – | – | –
16 | CN(C)C(=O)n1nnc(CNC(=O)CCCCCCCc2ccccc2)n1 | 5.00 | 18.8% | < 5.00 | 5.00 | 8.49 | – | – | – | – | –
